Measured values: ChEMBL document CHEMBL1158497, “Arylpyrrolizines as inhibitors of microsomal prostaglandin E2 synthase-1 (mPGES-1) or as dual inhibitors of mPGES-1 and 5-lipoxygenase (5-LOX)” (J Med Chem, 2009)
pIC50: −log10 of the molar value. Activity calls are given as the source filed them. The rule behind the calls is not given here.

Columns and labels:
[1] = target: T1, Prostaglandin G/H synthase 2 (Homo sapiens) (UniProt P35354); test: Inhibition of human recombinant COX2 assessed as residual activity at 30 uM preincubated for 5 mins by measuring 12-HHT level using HPLC method relative to control
T1 sequence (whole entry): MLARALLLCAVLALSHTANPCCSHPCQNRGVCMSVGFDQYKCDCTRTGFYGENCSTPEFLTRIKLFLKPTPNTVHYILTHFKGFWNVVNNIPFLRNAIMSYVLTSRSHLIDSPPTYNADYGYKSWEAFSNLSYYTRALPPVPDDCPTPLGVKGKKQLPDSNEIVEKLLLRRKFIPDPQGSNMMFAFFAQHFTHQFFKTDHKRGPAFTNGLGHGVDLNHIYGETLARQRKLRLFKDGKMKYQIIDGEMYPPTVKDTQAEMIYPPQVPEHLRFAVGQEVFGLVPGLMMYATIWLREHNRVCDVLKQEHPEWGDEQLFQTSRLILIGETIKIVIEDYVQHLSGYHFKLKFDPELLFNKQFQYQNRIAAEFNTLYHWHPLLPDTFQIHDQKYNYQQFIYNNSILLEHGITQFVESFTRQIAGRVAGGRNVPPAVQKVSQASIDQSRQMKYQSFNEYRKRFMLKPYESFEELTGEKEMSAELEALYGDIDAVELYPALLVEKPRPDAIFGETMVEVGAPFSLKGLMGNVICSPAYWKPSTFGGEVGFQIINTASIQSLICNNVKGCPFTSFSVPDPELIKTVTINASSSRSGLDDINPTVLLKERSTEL
Method in brief: (§1)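 Isolated COX-1 and COX-2 enzymes were each exposed to inhibitor at 30 μM in 0.1% DMSO vehicle. Activity was read as 12-HHT concentration as a percentage of vehicle control, n=3-5, with ANOVA and Tukey HSD versus vehicle.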

[2] = target: T2, Prostaglandin G/H synthase 1 (Ovis aries) (UniProt P05979); test: Inhibition of ovine COX1 assessed as residual enzyme activity at 30 uM preincubated for 5 mins by measuring 12-HHT level using HPLC method relative to control; method in brief: as §1
T2 sequence (whole entry): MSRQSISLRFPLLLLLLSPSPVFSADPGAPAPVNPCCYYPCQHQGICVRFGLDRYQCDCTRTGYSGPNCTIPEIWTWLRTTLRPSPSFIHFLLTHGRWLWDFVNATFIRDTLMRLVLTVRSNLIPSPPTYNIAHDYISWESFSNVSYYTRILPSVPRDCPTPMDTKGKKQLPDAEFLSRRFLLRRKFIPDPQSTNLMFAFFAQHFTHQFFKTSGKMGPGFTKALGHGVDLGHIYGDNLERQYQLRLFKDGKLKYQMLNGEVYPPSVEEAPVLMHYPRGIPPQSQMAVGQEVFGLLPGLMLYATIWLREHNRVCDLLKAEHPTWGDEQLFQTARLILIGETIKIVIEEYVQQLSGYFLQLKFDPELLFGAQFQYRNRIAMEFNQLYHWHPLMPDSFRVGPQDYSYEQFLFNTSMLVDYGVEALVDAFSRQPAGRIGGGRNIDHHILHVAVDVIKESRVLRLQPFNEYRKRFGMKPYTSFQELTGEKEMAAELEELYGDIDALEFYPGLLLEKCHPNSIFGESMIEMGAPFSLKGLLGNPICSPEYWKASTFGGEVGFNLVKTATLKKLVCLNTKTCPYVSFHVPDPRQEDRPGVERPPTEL

[3] = Inhibition of 5-lipoxygenase in bovine polymorphonuclear leucocytes assessed as formation of LTB4 by HPLC method; format: cell-based; details: Bos taurus
[4] = target: T3, Prostaglandin E synthase (Homo sapiens) (UniProt O14684); test: Inhibition of mPGES1 in IL1-beta treated human A549 cell microsomal membrane assessed as residual enzyme activity at 10 uM after 1 min by measuring PGE2 level using RP-HPLC method relative to control; format: microsomes; details: Microsome
T3 sequence (whole entry): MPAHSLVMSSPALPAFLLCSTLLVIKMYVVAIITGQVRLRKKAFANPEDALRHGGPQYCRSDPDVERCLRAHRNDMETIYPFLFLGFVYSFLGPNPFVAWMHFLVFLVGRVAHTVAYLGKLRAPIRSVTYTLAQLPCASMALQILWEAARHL
Method in brief: (§2)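 Cell-free assay using microsomes from A549 cells as the PGE2 synthase source. Compounds were tested at four concentrations (10 μM, 1 μM, 100 nM, 10 nM; 1 nM where needed) in 0.1% DMSO vehicle. Read-out was PGE2 level as a percentage of vehicle control, n=3-5, with ANOVA and Tukey HSD versus vehicle.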

Prostaglandin E synthase [5] = target: T4, Prostaglandin E synthase (Homo sapiens, UniProt O14684); test: Inhibition of mPGES1 in IL1-beta treated human A549 cell microsomal membrane assessed as residual enzyme activity after 1 min by measuring PGE2 level using RP-HPLC method; format: microsomes, Microsome; method in brief: as §2
T4 sequence (O14684 whole entry): T3 sequence (whole entry)

Prostaglandin E synthase [6] = target: T4, Prostaglandin E synthase; test: Inhibition of mPGES1 in IL1-beta treated human A549 cell microsomal membrane assessed as blockade of PGH2 to PGE2 conversion after 1 min; format: microsomes, Microsome; method in brief: as §2
[7] = Inhibition of rat mPGES1

Row | SMILES | Activity [1] | Activity [2] | pIC50 [3] | Activity [4] [%] | pIC50 (Prostaglandin E synthase [5]) | pIC50 (Prostaglandin E synthase [6]) | pIC50 [7]
1 | CC1(C)Cc2c(-c3ccccc3)c(-c3ccc(Cl)cc3)c(CCC(=O)O)n2C1 | inactive | 82.9% |  | 47.4 | 5.14 |  | 
2 | Cc1ccc(S(=O)(=O)NC(=O)Cc2c(-c3ccc(Cl)cc3)c(-c3ccccc3)c3n2CC(C)(C)C3)cc1 | 13.6% | 8.6% | 6.59 | 32.2 | 5.32 |  | 
3 | CC1(C)Cc2c(-c3ccccc3)c(-c3ccc(Cl)cc3)c(CC(=O)O)n2C1 [LICOFELONE] | 53.7% | 12.4% | 6.74 | 44.9 | 5.17 | 5.22 | 
4 | CC(C)c1ccc2c(c1)c(SC(C)(C)C)c(CC(C)(C)C(=O)O)n2Cc1ccc(Cl)cc1 | 56.7% | 19.5% |  | 22.5 |  |  | 5.49
5 | CC1(C)Cc2c(-c3ccccc3)c(-c3ccc(C(F)(F)F)cc3)c(CC(=O)O)n2C1 |  |  | 6.51 | 56.1 |  |  | 
6 | CC1(C)Cc2c(-c3ccccc3)c(-c3ccc([N+](=O)[O-])cc3)c(CC(=O)O)n2C1 |  |  | 5.82 | 58.8 |  |  | 

The remaining lines, values ahead:

Row | Activity [1] | Activity [2] | pIC50 [3] | Activity [4] [%] | pIC50 (Prostaglandin E synthase [5]) | pIC50 (Prostaglandin E synthase [6]) | pIC50 [7] | SMILES
7 | inactive | inactive | 6.74 | 53.8 |  |  |  | CC1(C)Cc2c(-c3ccccc3)c(-c3ccc(C(C)(C)C)cc3)c(CC(=O)O)n2C1
8 |  |  | 5.80 | 65.3 |  |  |  | O=C(O)Cc1c(-c2ccc(Cl)cc2)c(-c2ccccc2)c2n1CCC2
9 | inactive | 29.2% |  | 23.2 | 5.68 |  |  | Cc1ccc(S(=O)(=O)NC(=O)CCc2c(-c3ccc(Cl)cc3)c(-c3ccccc3)c3n2CC(C)(C)C3)cc1
10 | 75.8% | 94% |  | 42.1 | 5.21 |  |  | CC1(C)Cc2c(-c3ccccc3)c(-c3ccc4ccoc4c3)c(CC(=O)O)n2C1
11 | 46.5% | 37.4% | 6.30 | 27.9 | 5.41 |  |  | CC1(C)Cc2c(-c3ccccc3)c(-c3ccc(Cl)cc3)c(Cc3nnn[nH]3)n2C1
12 |  |  | 5.72 | 20.8 | 5.74 |  |  | O=C(O)CCc1c(-c2ccc(Cl)cc2)c(-c2ccccc2)c2n1CCC2
13 |  |  |  | 38.5 | 5.23 |  |  | CCC1(CC)Cc2c(-c3ccccc3)c(-c3ccc(Cl)cc3)c(CC(=O)NS(C)(=O)=O)n2C1
14 |  |  | 6.64 | 63.1 |  |  |  | CC1(C)Cc2c(-c3ccccc3)c(-c3ccc(Cl)cc3)c(CC(=O)NS(C)(=O)=O)n2C1
15 | 43.4% | 25.8% | 6.60 | 28.7 | 5.35 |  |  | CC1(C)Cc2c(-c3ccccc3)c(-c3ccc(Cl)cc3)c(CC(=O)NS(=O)(=O)c3ccccc3)n2C1
